EWS-Fli block: EWS/Fli transcriptional activity inhibition; A673 NR0B1-luciferase reporter, viability-normalised; inhibition, % at 12.6 µM; hit rate 0.67% among 350,000; AID 651661;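 active = mean inhibition of at least 50% after viability correction, with every replicate also passing that limit; inconclusive = mean reaches 50% but only one of two replicates passes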;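 note: firefly luciferase signal divided by Alamar Blue viability fluorescence both relative to DMSO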
LGR2 inh: Drosophila LGR2 receptor signaling inhibition; inhibition, % at 9.99 µM; hit rate 0.35% among 380,000; AID 720647; HEK293 LGR2, CRE-luciferase, bursicon-stimulated, 4 h;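 active = drop in luminescence signal, shown as inhibition above about 50% in the replicate tests, limit read from the data, passing the limit was not always enough; inconclusive = probably only some replicates passing the limit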;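 note: agonist challenge used bursicon conditioned medium at about half maximal strength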
rRNA inh HTS: selective bacterial rRNA inhibition in E. coli | E. coli WT GFP vs humanized-ribosome RFP mutants, fluorescence, 24 h; stronger effect = lower value; DMSO median 0, no signal -100 | GFP signal change (wild-type ribosome), % (test concentration not listed) | hit rate 1.6% among 350,000 | AID 720706;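 active = significant combined selectivity score with lowered wild-type GFP, culture density cut under 30%, mutant RFP and density less affected; inactive = any of these conditions unmet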
E-selectin induc: E-selectin induction on HUVECs | hit rate 0.37% among 260,000 | HUVEC E-selectin immunofluorescence imaging; normalized: neutral wells 0, TNF-alpha wells 100 | P16581 | activation, % at 7.58 µM;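 active = mean E-selectin-positive cell signal at least 10% of the positive control, reached in at least 60% of replicates, without over 20% cell loss; inconclusive = no rule given, readout overlaps actives, possibly toxicity-flagged; inactive = the rest, including those meeting only one limit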
Target sequence (P16581 whole entry, looked up): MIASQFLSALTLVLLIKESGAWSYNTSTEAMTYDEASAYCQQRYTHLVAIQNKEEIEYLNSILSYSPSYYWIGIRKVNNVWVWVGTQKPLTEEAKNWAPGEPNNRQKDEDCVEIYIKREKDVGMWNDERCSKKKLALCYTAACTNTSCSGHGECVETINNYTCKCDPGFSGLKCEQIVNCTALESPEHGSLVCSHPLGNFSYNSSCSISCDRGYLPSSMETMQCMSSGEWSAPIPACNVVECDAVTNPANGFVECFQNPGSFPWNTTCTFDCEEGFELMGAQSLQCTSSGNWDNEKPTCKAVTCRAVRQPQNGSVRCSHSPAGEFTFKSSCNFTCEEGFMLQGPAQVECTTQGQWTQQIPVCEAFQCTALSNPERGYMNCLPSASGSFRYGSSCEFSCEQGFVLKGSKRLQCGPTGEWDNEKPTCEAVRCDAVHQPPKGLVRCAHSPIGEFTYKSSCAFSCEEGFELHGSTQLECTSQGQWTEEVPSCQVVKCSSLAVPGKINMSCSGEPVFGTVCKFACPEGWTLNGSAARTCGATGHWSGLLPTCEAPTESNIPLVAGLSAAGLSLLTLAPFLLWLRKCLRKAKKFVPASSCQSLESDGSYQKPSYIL
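Material: HUVEC primary endothelial cells; Amount: 3,000 cells per well; Dosing: single concentration; Medium: EGM-2 growth medium on 0.1% gelatin-coated wells; Read-out basis: percent E-selectin-positive cells; Signal: immunofluorescence imaging; Control set: TNF-alpha, DMSO.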
AID977621: growth inhibition of wild-type GFP E. coli, dose response, H69 mutant RFP, cherry-pick. activity change, negative = inhibition at 50 µM. E. coli wild-type GFP strain growth, fluorescence, 24 h. shares compounds with rRNA inh HTS. 1,900 tested, under 10 active;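 active = Wild-type ribosome reporter drop at least double the humanized mutant ribosome reporter drop, growth loss under a set limit; inconclusive = no clear call, values can overlap the other calls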;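 note: wild-type GFP and H69 mutant RFP strains grown together 50/50 in each well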
AID977628: E. coli growth inhibition, wild-type GFP versus h24 humanized RFP strain, dose response, h24 mutant RFP vs wild-type GFP, cherry-pick. shares compounds with rRNA inh HTS. E. coli WT GFP strain growth, fluorescence, 24 h. activity change, negative = inhibition at 50 µM. 1,900 tested, under 10 active. AID 977628;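 active = compound lowering the normal-ribosome reporter at least twice as much as the humanized-ribosome reporter, growth loss under a set limit; inconclusive = no clear call, values can overlap the other calls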;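 note: wild-type GFP and h24 humanized RFP strains co-cultured 1 to 1 per well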
* hit, by the source's call; ? = inconclusive; . = no result shown; [ ] = dose if it differs, or a comment. A selection: hits, their analogues and other compounds. The true share with any hit is near 2.4%.

SMILES	EWS-Fli block	LGR2 inh	rRNA inh HTS	E-selectin induc	AID977621	AID977628
Cc1cccc(NC(=O)c2c(C)nn(-c3ccccc3)c2Cl)c1	-77.8	-43.8	-35.5*	4.0	-10.8	-22.2
O=C1CN(Cc2ccccc2)C[C@H]2[C@H](c3ccc(-c4ccccc4F)cc3)[C@@H](CO)N12	-1.6	1.8	-14.1	0.3	.	.
C[C@H]1CN([C@@H](C)CO)C(=O)Cc2cc(NS(C)(=O)=O)ccc2O[C@H]1CN(C)C	-6.3	7.2	0.6	-0.1	.	.
Cc1ccc(N2C(=O)NC(NS(=O)(=O)c3ccccc3)(C(F)(F)F)C2=O)cc1C (stereo not given)	-3.0	5.5	-17.2*	-0.4	-11	.
CCOC(=O)c1c(C)[nH]c(C)c1C(=O)COC(=O)C1CCCN1S(=O)(=O)c1ccccc1F (stereo not given)	.	2.4	.	.	.	.
CCCNC(=O)C[C@@H]1CC[C@@H]2[C@@H](COc3ccc(NC(=O)c4cccs4)cc3C(=O)N2C)O1	-4.7	8.9	3.0	0.2	.	.
Cc1cc(NC(=O)CCCn2cc([N+](=O)[O-])cn2)n(Cc2ccc(F)cc2)n1	-14.6	3.1	-23.5*	7.4	0.393	?
COc1ccc(C(=O)N2C[C@H]3[C@@H](c4ccccc42)[C@@H](CO)N3Cc2ccc(Cl)cc2)cc1	13.9	-16.5	-50.6*	0.4	.	?
c1ccc(-c2c[n+]3c(n2-c2ccccc2)CCC3)cc1	19.8	-0.1	1.7	-0.2	.	.
CCCC[C@@H](O)C1=C(COC)C[C@H]2C(=O)N(Cc3ccccc3)C(=O)[C@H]2[C@H]1CO	0.3	.	.	.	.	.
O=c1[nH]nc(SCc2ccccc2)n1C1CC2C=CC1C2 (stereo not given)	17.6	10.8	-34.7*	1.7	-23.3	?
COc1ccc(S(=O)(=O)Nc2ccc3c(c2)C(=O)N([C@@H](C)CO)C[C@H](C)[C@@H](CN(C)CC2CCCCC2)OCCCC[C@H](C)O3)cc1	9.3	8.4	4.5	0.1	.	.
O=C([C@H]1[C@H](CO)[C@H]2Cn3c(cccc3=O)[C@H]2N1C(=O)C1CCCC1)N1CCOCC1	-4.3	6.6	3.4	0.1	.	.
CO[C@H]1CN(C)C(=O)c2ccc(NC(=O)NC(C)C)cc2OC[C@@H](C)N(Cc2cncnc2)C[C@H]1C	3.2	-7.6	1.3	-0.1	.	.
CCOc1cccc2sc(N(CCCN(C)C)C(=O)c3ccc(S(=O)(=O)N4CCc5ccccc5C4)cc3)nc12	.	1.1	-24.7	-0.3	.	.
COc1ccccc1CN1Cc2ccccc2Oc2ccccc2S1(=O)=O	-1.6	13.4	-26.8*	3.2	?	.
NCC(c1ccccc1)c1c[nH]c2ccccc12 (stereo not given)	-9.7	20.0	-31.6	0.3	.	.
O=[N+]([O-])c1ccc2nc(-c3ccccc3[N+](=O)[O-])[nH]c2c1	-28.3	-14.9	-27.6*	-0.1	.	-12.3
C[C@@H]1CN([C@@H](C)CO)C(=O)Cc2cc(NS(=O)(=O)c3cn(C)cn3)ccc2O[C@@H]1CN(C)C(=O)Nc1ccc2c(c1)OCO2	-0.6	0.7	1.0	-2.1	.	.
COc1ccccc1NC(=O)CSc1nccn1Cc1ccc(F)cc1	0.4	1.8	-23.6*	0.2	-4.76	.
COc1ccc(Cc2nnc(Nc3ccc(C)cc3)o2)cc1OC	8.9	-25.9	-19.4*	-0.2	.	-14.3
Cc1ccc(S(=O)(=O)N(C)C[C@@H]2Oc3ccc(NC(=O)CCCN(C)C)cc3CC(=O)N([C@H](C)CO)C[C@H]2C)cc1	-0.3	-8.6	-0.2	0.0	.	.
Cc1cccc(N2CCN(Cc3nc(-c4ccc(F)cc4F)oc3C)CC2)n1	-1.6	-1.4	-34.2*	0.0	-12.2	-18.5
O=[N+]([O-])c1ccccc1CN1CCN(S(=O)(=O)c2ccccc2)CC1	8.7	-0.3	-24.8*	8.5	?	?
Cc1noc(C)c1NC(=O)Nc1ccc2c(c1)C(=O)N([C@H](C)CO)C[C@H](C)[C@@H](CN(C)C(=O)Nc1ccc3c(c1)OCO3)OCCCC[C@@H](C)O2	-15.8	-3.6	-37.4*	-0.2	-2.51[23.5 µM]	?
SMILES	EWS-Fli block	LGR2 inh	rRNA inh HTS	E-selectin induc	AID977621	AID977628
CCS(=O)(=O)c1ccc(C=NNc2nc3ccccc3o2)cc1	-66.1	-63.4	-6.4	-0.4	.	.
COc1cccc(C(=O)c2c[nH]c(C(=O)NCc3cccnc3)c2)c1	-27.7	1.7	-29.3*	11.2	.	-10.2
O=C(Nc1ccccc1Cl)N1C[C@H]2[C@@H](c3ccccc31)[C@@H](CO)N2Cc1ccccc1	0.4	16.1	-38.1*	-0.7	.	?
CC(C)NC(=O)N(C)C[C@@H]1Oc2ccc(N(C)C)cc2C(=O)N(C)C[C@@H]1C	.	.	-1.5	.	.	.
Cc1ccc(NC(=O)C[n+]2cc(-c3ccccc3)n3c2CCC3)c(C)c1	?	.	-21.2*	3.2	?	?
COc1ccc(-n2c(SCC(=O)NCC3CCCO3)nc3c([nH]c4ccccc43)c2=O)cc1 (stereo not given)	10.1	0.6	7.4	.	.	.
COc1ccc(OC2C(=O)N(Cc3ccc4c(c3)OCO4)C2c2cccs2)cc1 (stereo not given)	.	22.2	-22.3*	.	-16.3	.
CCS(=O)(=O)N[C@H]1C=C[C@@H](CC(=O)Nc2ccc(-c3ccccc3)cc2)O[C@@H]1CO	-5.3	-1.5	-1.7	-0.4	.	.
Cc1ccnc(NS(=O)(=O)c2ccc(NC(=O)c3ccc4c(c3)OCCO4)cc2)n1	-0.7	8.8	-22.6*	2.1	-11.2	-12.1
COc1cccc(C(=O)N2C[C@@H]3[C@H](c4ccccc42)[C@H](CO)N3Cc2ccccc2Cl)c1	-1.3	-7.3	-32.5*	0.1	.	?
CN1c2ccc(Cl)cc2C(=O)NC1C1CC=CCC1 (stereo not given)	-0.7	-9.7	-22.7*	4.1	-2.74	.
CC(C)(C)CC(=O)NCCc1csc(-c2ccccc2)n1	-59.6	-33.1	-15.9*	-0.4	-3.78	?
CCN=C1NN=C(c2ccc(C)cc2)CS1	-13.8	-82.8	-22.5*	.	-10.5	-8.07
COc1cccc(NC(=O)C(c2ccccc2)N2CCN(c3ccccn3)CC2)c1 (stereo not given)	3.5	5.9	-19.1*	2.1	-5.86	-13.8
CCN(CC)CCNC(=O)c1cc2cc3ccc(OC)cc3nc2o1	-3.6	-16.0	-18.9*	-0.1	-7.93	?
Cc1ccc(S(=O)(=O)N(C)C[C@@H]2Oc3c(NC(=O)c4cnccn4)cccc3C(=O)N([C@@H](C)CO)C[C@@H]2C)cc1	1.0	-6.3	-3.6	-0.3	.	.
C[C@H]1CN([C@@H](C)CO)C(=O)Cc2cc(NS(=O)(=O)c3ccccc3)ccc2O[C@@H]1CN(C)C(=O)Nc1ccccc1	-7.4	6.7	4.5	0.0	.	.
Cc1ccccc1Nc1nc(-c2cccnc2)nc2ccccc12	-5.9	-29.6	-9.9	-0.4	.	.
COCCn1c(SCC(=O)Nc2ccccc2OC)nc2ccccc21	-4.1	2.0	-23.7*	-0.4	-3	?
N#Cc1ccc(-c2ccc3c(c2)[C@@H]2[C@@H](CCN2C(=O)C2CCC2)[C@H](CO)N3)cc1	-2.5	-3.3	-16.5	0.4	.	.
O=C(CN(C(=O)CNC(=O)c1cccs1)c1ccccc1F)NC1CCCCC1	-0.9	-21.0	4.8	4.6	.	.
Cc1noc(C)c1NC(=O)Nc1ccc2c(c1)C(=O)N([C@@H](C)CO)C[C@H](C)[C@@H](CN(C)C(=O)Nc1ccc3c(c1)OCO3)OCCCC[C@H](C)O2	-5.5	-2.5	2.7	-0.2	-3.91	11.6
O=C(N/N=C/c1c(F)cccc1Cl)C1CC1	-2.6	-0.3	7.0	.	.	.

Screens deposited in PubChem by Broad Institute.
